Laboratory results reported in ChEMBL document CHEMBL1138513, “Glucose promoiety enables glucose transporter mediated brain uptake of ketoprofen and indomethacin prodrugs in rats” (J Med Chem, 2009).

Key:
[1] = system: Brain; assay: (§1) Metabolic stability in rat brain homogenate assessed as half life by HPLC; format: ADME, tissue-based
Procedure, shortened: (§2)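 Prodrug incubated at 37 °C in rat brain homogenate diluted to 20% (v/v), or in liver homogenate diluted to 50% (v/v), in isotonic 0.16 M phosphate buffer, pH 7.4. Aliquots quenched with acetonitrile and centrifuged; remaining prodrug and released parent drug measured by HPLC. Pseudo-first-order t1/2 reported; mean ± sd, n = 3.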

[2] = Chemical stability in aqueous phosphate buffer at pH 7.4 assessed as half life by HPLC; format: physicochemical
Procedure, shortened: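 Prodrug dissolved in preheated 0.16 M phosphate buffer, pH 7.4, ionic strength 0.5, held at 37 °C in a water bath. Samples taken at intervals and remaining prodrug measured by HPLC. Pseudo-first-order t1/2 taken from the slope of log remaining prodrug versus time; mean ± sd, n = 2.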

[3] = system: Brain; assay: Drug uptake in Wistar rat brain at 15000 uM by perfusion technique; format: ADME, tissue-based; conditions: in vivo
Procedure, shortened: (§3)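 In situ brain perfusion via the right common carotid artery in adult male Wistar rats (200-230 g) under ketamine/xylazine ip. Prodrug in perfusion medium with 1% DMSO, pH 7.4, perfused 60 s at 37 °C, then washed with cold (5 °C) prodrug-free medium for 30 s. Brain hemisphere analysed by HPLC; uptake in pmol/mg/min, mean ± sd, n = 3.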

[4] = target: T1, Solute carrier family 2, facilitated glucose transporter member 1 (Rattus norvegicus) (UniProt P11167); assay: Inhibition of GluT1-mediated [14C]D-glucose uptake in Wistar rat brain at 80 uM after 30 seconds perfusion measured after drug washout from brain capillary 30 seconds before [14C]D-glucose challenge
T1 sequence (whole entry): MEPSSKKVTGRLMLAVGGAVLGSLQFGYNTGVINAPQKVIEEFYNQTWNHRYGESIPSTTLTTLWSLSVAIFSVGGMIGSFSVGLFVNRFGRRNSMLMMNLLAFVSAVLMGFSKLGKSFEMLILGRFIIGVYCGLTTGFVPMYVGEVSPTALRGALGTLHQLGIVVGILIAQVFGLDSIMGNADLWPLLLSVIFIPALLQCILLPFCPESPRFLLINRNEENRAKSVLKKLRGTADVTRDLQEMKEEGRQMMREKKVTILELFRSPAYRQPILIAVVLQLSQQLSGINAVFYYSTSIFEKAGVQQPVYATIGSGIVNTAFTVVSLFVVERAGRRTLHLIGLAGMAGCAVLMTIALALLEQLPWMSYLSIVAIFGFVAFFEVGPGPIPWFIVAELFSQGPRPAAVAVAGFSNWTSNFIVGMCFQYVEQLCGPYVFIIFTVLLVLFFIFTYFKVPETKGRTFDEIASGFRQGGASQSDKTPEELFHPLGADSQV
Procedure, shortened: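 Reversibility test in male Wistar rats. Brain perfused first with prodrug at 80 µM for 30 s, then with prodrug-free medium for 30 s to wash the capillaries, then with 0.2 µCi/mL [14C]D-glucose for 30 s. PA product of [14C]D-glucose then determined.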

[5] = Metabolic stability in rat liver homogenate assessed as half life by HPLC; format: ADME, tissue-based; procedure, shortened: as §2
[6] = as §1; format: ADME, tissue-based; procedure, shortened: as §2
[7] = target: T1, Solute carrier family 2, facilitated glucose transporter member 1 (Rattus norvegicus); assay: Inhibition of GluT1-mediated [14C]D-glucose uptake in Wistar rat brain at 80 uM by perfusion technique
[8] = system: Brain; assay: Drug uptake in Wistar rat brain at 150 uM by perfusion technique […]; format: ADME, tissue-based; conditions: in vivo
Procedure, shortened: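 Carrier-mediated uptake blocked nonspecifically by cold in male Wistar rats. Capillaries first washed 30 s with 5 °C prodrug-free medium, then perfused 60 s with 5 °C prodrug solution at 150 µM, then washed again with cold medium. Brain prodrug measured by HPLC; mean ± sd, n = 3.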

[9] = system: Brain; assay: Drug uptake in Wistar rat brain at 1000 uM by perfusion technique; format: ADME, tissue-based; conditions: in vivo; procedure, shortened: as §3
[10] = system: Brain; assay: Drug uptake in Wistar rat brain at 150 uM by perfusion technique; format: ADME, tissue-based; conditions: in vivo; procedure, shortened: as §3
[11] = system: Brain; assay: Drug uptake in Wistar rat brain at 450 uM by perfusion technique; format: ADME, tissue-based; conditions: in vivo; procedure, shortened: as §3
[12] = system: Brain; assay: Drug uptake in Wistar rat brain at 150 uM by perfusion technique in presence of D-glucose; format: ADME, tissue-based; conditions: in vivo
Procedure, shortened: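 Male Wistar rats, in situ carotid brain perfusion. Prodrug at 150 µM given for 60 s at 37 °C in perfusion medium (1% DMSO, pH 7.4) with 50 mM D-glucose added, followed by a 30 s cold prodrug-free wash. Brain prodrug measured by HPLC; uptake in pmol/mg/min, mean ± sd, n = 3.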

[13] = target: T2, Solute carrier family 2, facilitated glucose transporter member 1 (Rattus norvegicus, UniProt P11167); assay: (§4) Inhibition of GluT1-mediated [14C]D-glucose uptake in Wistar rat brain by perfusion technique
T2 sequence (P11167 whole entry): T1 sequence (whole entry)
Procedure, shortened: (§5)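 Rat brain PA product of 0.2 µCi/mL [14C]D-glucose measured by in situ perfusion with prodrug co-perfused at concentrations from 0.1 to 1000 µM or 0.01 to 80 µM. IC50 obtained by nonlinear regression; mean ± sd, n = 2.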

[14] = target: T1, Solute carrier family 2, facilitated glucose transporter member 1 (Rattus norvegicus); assay: as §4; procedure, shortened: as §5
[15] = system: Brain; assay: Drug uptake in Wistar rat brain at 3500 uM by perfusion technique; format: ADME, tissue-based; conditions: in vivo; procedure, shortened: as §3
[16] = target: T1, Solute carrier family 2, facilitated glucose transporter member 1 (Rattus norvegicus); assay: Inhibition of GluT1-mediated [14C]D-glucose uptake in Wistar rat brain at 20 mM by perfusion technique

SMILES | Activity [1] | half-life [2] | PA [4] | inhibition [7] | Drug uptake [8] | Drug uptake [10] | Drug uptake [12] | IC50 [13] | Activity [14] | other results
CC(C(=O)OC[C@H]1O[C@@H](O)[C@H](O)[C@@H](O)[C@@H]1O)c1cccc(C(=O)c2ccccc2)c1 (some centres not stated) | – | 88.5 h | 0.0033 mL/s/g | 75.5% | 0.515 pmol/mg/min | 1.33 pmol/mg/min | 0.513 pmol/mg/min | 32.9 µM | Dose-dependent effect | Drug uptake [3]: 93.21 pmol/mg/min; half-life [5]: 8.6 min; half-life [6]: 0.725 h; Drug uptake [9]: 7.78 pmol/mg/min; Drug uptake [11]: 3.55 pmol/mg/min; Drug uptake [15]: 20.77 pmol/mg/min
OC[C@H]1OC(O)[C@H](O)[C@@H](O)[C@@H]1O (some centres not stated) | – | – | – | – | – | – | – | – | – | inhibition [16]: 73.8%
COc1ccc2c(c1)c(CC(=O)OC[C@H]1O[C@@H](O)[C@H](O)[C@@H](O)[C@@H]1O)c(C)n2C(=O)c1ccc(Cl)cc1 | – | 40.5 h | 0.0032 mL/s/g | 96.7% | 0.599 pmol/mg/min | 1.993 pmol/mg/min | 1.806 pmol/mg/min | 0.71 µM | Dose-dependent effect | –

The next lines start with results.

Activity [1] | half-life [2] | PA [4] | inhibition [7] | Drug uptake [8] | Drug uptake [10] | Drug uptake [12] | IC50 [13] | Activity [14] | SMILES | other results
Unstable | 3 h | – | – | – | – | – | – | – | COc1ccc2c(c1)c(CC(=O)OCC(=O)OC[C@H]1O[C@@H](O)[C@H](O)[C@@H](O)[C@@H]1O)c(C)n2C(=O)c1ccc(Cl)cc1 | –
Unstable | 9.5 h | – | – | – | – | – | – | – | COc1ccc2c(c1)c(CC(=O)OC(C)C(=O)OC[C@H]1O[C@@H](O)[C@H](O)[C@@H](O)[C@@H]1O)c(C)n2C(=O)c1ccc(Cl)cc1 (some centres not stated) | –
